# Measured values taken from ChEMBL document CHEMBL3351938, “C5-Alkyl-2-methylurea-Substituted Pyridines as a New Class of Glucokinase Activators” (ACS Med Chem Lett, 2014).
# Calls of active or inactive are those of the source. No cut-off for these calls is given here.
# Target: T1, Hexokinase-4 (Homo sapiens) (UniProt P35557)
# T1 sequence (whole entry): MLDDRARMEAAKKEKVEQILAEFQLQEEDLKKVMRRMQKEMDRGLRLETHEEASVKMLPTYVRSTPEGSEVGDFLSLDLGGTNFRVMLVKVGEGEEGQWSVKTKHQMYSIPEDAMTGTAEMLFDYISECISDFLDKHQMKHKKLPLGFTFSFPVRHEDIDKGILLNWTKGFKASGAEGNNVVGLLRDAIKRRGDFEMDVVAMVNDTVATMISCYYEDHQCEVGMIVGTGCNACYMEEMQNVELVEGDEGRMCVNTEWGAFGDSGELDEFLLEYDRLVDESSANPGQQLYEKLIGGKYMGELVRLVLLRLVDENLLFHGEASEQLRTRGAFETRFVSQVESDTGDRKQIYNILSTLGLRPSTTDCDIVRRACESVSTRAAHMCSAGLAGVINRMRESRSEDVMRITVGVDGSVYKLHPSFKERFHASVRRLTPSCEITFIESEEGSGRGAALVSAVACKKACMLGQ
# Experiment: Activity of activated human recombinant Glucokinase assessed as maximum glucose phosphorylation measured over 5 mins by spectrophotometry relative to unactivated enzyme
# In short: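 Recombinant human GK; V_max is the maximal velocity of glucose phosphorylation by activated GK divided by that of unactivated GK; n = 2.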
row,Ratio,Structure (SMILES)
1,0.74,CCc1ncccc1Oc1cc(CCCCOC)cnc1NC(=O)NC
2,0.76,CCn1nccc1Oc1cc(C[C@H]2CCO[C@H](COC)C2)cnc1NC(=O)NC
3,0.75,CCn1nccc1Oc1cc(CCCC(C)(C)O)cnc1NC(=O)NC
4,0.66,CCn1nccc1Oc1cc(C[C@H]2CC[C@@H](O)CC2)cnc1NC(=O)NC
5,0.6,CNC(=O)Nc1ncc(CC2CCOCC2)cc1Oc1ccnn1C(C)C
6,0.71,CCn1nccc1Oc1cc(C[C@H]2CC[C@](C)(O)CC2)cnc1NC(=O)NC
7,0.78,CCn1nccc1Oc1cc(CN2CCOCC2)cnc1NC(=O)NC
8,0.82,CCn1nccc1Oc1cc(C[C@H]2CC[C@@](C)(O)CC2)cnc1NC(=O)NC
9,0.79,CCn1nccc1Oc1cc(C[C@H]2CC[C@H](O)CC2)cnc1NC(=O)NC
10,0.96,CCn1nccc1Oc1cc(C[C@H]2C[C@H](O)C2)cnc1NC(=O)NC
11,0.8,CCn1nccc1Oc1cc(CC2CCOCC2)cnc1NC(=O)NC
12,0.78,CCn1nccc1Oc1cc(C[C@@H]2CCO[C@@H](COC)C2)cnc1NC(=O)NC
13,0.7,CCOCCc1cnc(NC(=O)NC)c(Oc2cccnc2CC)c1
14,0.88,CCn1nccc1Oc1cc(C[C@H]2C[C@@H](O)C2)cnc1NC(=O)NC
15,0.78,CCc1ncccc1Oc1cc(CCCOC)cnc1NC(=O)NC
16,0.71,CCn1nc(COC)cc1Oc1cc(CC2CCOCC2)cnc1NC(=O)NC
17,0.8,CCn1nccc1Oc1cc(C[C@H]2C[C@@](C)(O)C2)cnc1NC(=O)NC
18,0.73,CCc1ncccc1Oc1cc(CCCC(C)(C)O)cnc1NC(=O)NC
19,0.86,CCc1ncccc1Oc1cc(CCCCO)cnc1NC(=O)NC
20,0.83,CCn1nccc1Oc1cc(CCCCOC)cnc1NC(=O)NC
21,0.82,CCn1nccc1Oc1cc(C(O)C2CCOCC2)cnc1NC(=O)NC (stereo unspecified)
22,0.75,CCc1ncccc1Oc1cc(CC2CCOCC2)cnc1NC(=O)NC
23,0.82,CCc1ncccc1Oc1cc(CC(C)C)cnc1NC(=O)NC
24,0.73,CCc1ncccc1Oc1cc(CC2CCCCC2)cnc1NC(=O)NC

# Tested on: Mus musculus
# Experiment: Antidiabetic activity in C57Bl/6 mouse assessed as reduction in blood glucose AUC at 30 mg/kg, po administered 30 mins prior glucose challenge by oral glucose tolerance test
# Type: functional, organism-based
# Parameters: dose 30 mg/kg
# In short: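 Oral dose–response OGTT in C57Bl/6 mice at 3, 10 and 30 mg/kg; blood glucose area-under-curve assessed; significance versus vehicle by two-way ANOVA.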
row,Structure (SMILES),Activity
1,CCn1nccc1Oc1cc(CC2CCOCC2)cnc1NC(=O)NC,Active

# Tested on: Mus musculus
# Experiment: Antidiabetic activity in fasted ob/ob mouse assessed as reduction in blood glucose AUC compound administered orally 30 mins prior glucose challenge by oral glucose tolerance test relative to control
# Type: functional, organism-based
# In short: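 OGTT in fasted ob/ob mice with oral doses of 0.3, 1, 3 and 10 mg/kg; blood glucose AUC compared to vehicle by two-way ANOVA.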
row,Structure (SMILES),Activity
1,CCn1nccc1Oc1cc(C[C@H]2C[C@](C)(O)C2)cnc1NC(=O)NC,Dose-dependent effect
